Hits are enriched below; roughly 1.6% of the tested compounds scored in any of these assays.
PPC-1+TRAIL kill: kills PPC-1 cancer cells in the presence of TRAIL; cell killing (% activity), % at 4 µM or 5 µM; PPC-1 cells + TRAIL, ATPLite viability luminescence; hit rate 0.41% among 220,000; AID 1443;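 active means cell killing above 50% in the first pass at 4 µM, then a duplicate retest at 5 µM averaging 50% or more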;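 further: plate controls were cells with TRAIL plus DMSO for no effect and medium-only wells lacking cells for full effect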
TRAIL sens C8: sensitizes caspase-8 expressing cells to TRAIL. NB7+C8 cells + TRAIL, ATPlite viability luminescence. inhibition (viability loss, TRAIL sensitization), % at 10 µM. hit rate 1% among 360,000;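 active means compounds causing at least 50% loss of cell viability in the single-dose screen, relative to plate controls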
FLuc stim CS: firefly luciferase counter-screen for stimulation assays | ATPlite luciferase biochemical, luminescence, 10 min; 0 = ATP-free wells, 1 = DMSO control | AID 1027 | P08659 | activation factor at 10 µM | 200,000 tested, under 10 active;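 active means luciferase activation factor, scaled between plate controls, of at least 2 with compound at 10 µM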
Target sequence (P08659 whole entry, looked up): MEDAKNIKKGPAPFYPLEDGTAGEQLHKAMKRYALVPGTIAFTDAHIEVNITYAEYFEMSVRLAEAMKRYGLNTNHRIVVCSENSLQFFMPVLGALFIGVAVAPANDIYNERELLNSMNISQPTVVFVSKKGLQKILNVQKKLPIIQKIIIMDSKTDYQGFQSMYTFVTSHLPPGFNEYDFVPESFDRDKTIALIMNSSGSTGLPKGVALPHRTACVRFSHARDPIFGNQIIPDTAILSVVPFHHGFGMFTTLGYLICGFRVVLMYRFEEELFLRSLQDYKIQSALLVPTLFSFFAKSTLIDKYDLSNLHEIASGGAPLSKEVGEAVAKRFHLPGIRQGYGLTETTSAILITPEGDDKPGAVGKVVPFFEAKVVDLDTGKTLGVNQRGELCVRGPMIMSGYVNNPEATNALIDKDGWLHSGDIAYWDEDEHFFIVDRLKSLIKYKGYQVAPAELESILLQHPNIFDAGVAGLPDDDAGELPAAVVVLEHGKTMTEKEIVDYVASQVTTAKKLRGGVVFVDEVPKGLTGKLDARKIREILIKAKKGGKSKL
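System: luciferase plus luciferin reagent, cell-free; medium: PBS as buffer for the ATP substrate; dosing: test compounds dosed from 2 mM stocks in 100% DMSO; timing: 10 min post-reagent at room temperature; measured by: luminescence measurement of luciferase light output; evaluation: luciferase activation, seen as luminescence increase over controls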
FLuc inhib CS: counter-screen for luciferase assay inhibitors: firefly luciferase inhibition | P08659 | ATPLite firefly luciferase biochemical luminescence, 10 min | inhibition, % at 10 µM | hit rate 1.5% among 200,000;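 active means inhibition above about 50% when tested at 10 µM, limit read from the data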
PPC-1 tox: kills PPC-1 cells. shares compounds with PPC-1+TRAIL kill. PPC-1 viability, ATPlite luminescence, overnight. cytotoxicity, % at 5 µM. hit rate 50% among 1,200;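 active means reconfirmed compounds whose average cytotoxicity reaches 50% or more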;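 further: 0% = DMSO-treated cells and 100% = wells holding medium but no cells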
Active calls of the source: *; . = no result given.

SMILES | PPC-1+TRAIL kill | TRAIL sens C8 | FLuc stim CS | FLuc inhib CS | others
COc1cc(/C=N/NC(=O)COc2ccc(C)cc2)ccc1OC(=O)c1cccs1 | 45.4 | 56.5* | 1.1 | -5.1
CC(C)(C)n1ncc2c(=O)n(CC(=O)c3ccccc3)cnc21 | -5.1 | 15.8 | 0.9 | 12.3
CN(c1nc(-c2ccc(Br)cc2)cs1)C1CCS(=O)(=O)C1 (centres undefined) | 24.2 | -5.6 | 0.9 | 5.9
N/C(=N\OC(=O)c1cccc2ccccc12)c1cccnc1 | 18.3 | 6.3 | 0.7 | 34.2
COc1ccc(/C=C/C2=NN(C)C(=O)CC2)cc1 | 52.9* | 53.5* | 0.2 | 81.0* | PPC-1 tox=48.4
O=C(O)c1ccccc1NC(=O)C1CCN(S(=O)(=O)c2cccc3nsnc23)CC1 | . | -19.0 | . | .
Cc1ccc(-c2noc(-c3ccccc3F)n2)cc1 | 6.7 | 25.5 | 0.4 | 56.7*
CSc1ccccc1NC(=O)Nc1ccccc1 | 2.5 | 7.2 | 0.9 | 6.6
O=C(c1ccco1)N1CCN(c2nc(C3CC3)nc3c2nnn3Cc2ccccc2Cl)CC1 | 12.7 | -3.1 | 1 | -4.8 | PPC-1 tox=4.4
Cc1ccc(C(=O)/C=C/C(=O)c2ccc(C)cc2)cc1 | 7.7 | -10.7 | 1 | 1.8
Cc1ccc(C(=O)Nc2nc(=O)n(C)s2)cc1 | 31.2 | 53.1* | 0.2 | 80.9* | PPC-1 tox=37.4
O=C(/C=C/c1ccco1)Nc1nc(-c2ccccc2)cs1 | 5.4 | 18.9 | 0.7 | 27.5
N/C(=N\OC(=O)CCCc1ccccc1)c1ccccn1 | 24.9 | -10.6 | 0.4 | 60.2*
CCCCCCN1C=CC(=C2C(=O)c3ccccc3C2=O)C=C1 | 81.2* | 91.7* | 0.1 | 94.5* | PPC-1 tox=80.3*
CCOC1=C2[C@@H](CN(S(=O)(=O)c3ccc(C)cc3)[C@H]2c2cccs2)[C@H]2C(=O)N(c3ccccc3)C(=O)[C@H]2C1 | . | -11.8 | . | .
O=C(N/C(=C/c1ccc(Cl)cc1)c1nc2ccccc2[nH]1)c1ccco1 | 12.0 | -0.1 | 1.1 | -5.3
COC(=O)C1=CN(c2ccc(C(C)(C)C)cc2)C(N)=C(C#N)C1c1ccc(OC)cc1 (centres undefined) | . | 4.3 | . | .
CCOC(=O)c1ccccc1N=Cc1c(O)c2ccccc2oc1=O | . | -9.5 | . | .
COc1ccccc1C(=O)NNC(=O)c1ccccc1[N+](=O)[O-] | -4.4 | -3.2 | 1 | -2.9
CC(C)(C)c1ccc(-c2cc(C(=O)NNC(=O)Nc3ccccc3)c3ccccc3n2)cc1 | 64.5* | 68.4* | 0.2 | 77.3* | PPC-1 tox=60.6*
Cc1ccc(NC(=O)c2ccc(CSc3nnc(C)s3)cc2)cc1 | 42.2 | 34.2 | 0.4 | 55.8*
COc1ccc(/C=C/c2nc3sc4c(c3c(=O)o2)CCC4)cc1 | . | 5.0 | . | .
CN1/C(=C\C(=O)c2cccnc2)C(C)(C)c2ccccc21 | -3.9 | -10.2 | 1 | -1.9
N/C(=N/O)c1nc(N2CCCC2)nc(N(c2ccccc2)c2ccccc2)n1 | 27.0 | 59.1* | 1.1 | -10.9
NC(=O)NC(CC(=O)N1CCc2ccccc2C1)c1ccc(Cl)cc1 (centres undefined) | . | -5.0 | . | .
SMILES | PPC-1+TRAIL kill | TRAIL sens C8 | FLuc stim CS | FLuc inhib CS | others
COC(=O)c1ccc(COc2ccc(C)cc2[N+](=O)[O-])o1 | 11.1 | 4.4 | . | . | PPC-1 tox=-13.6
O=C(CSc1ccc(F)cc1)NCCc1ccc(Cl)cc1 | . | -3.6 | . | .
O=C(/C=C\Nc1ccc(Br)cc1)c1cccnc1 | 47.2 | 65.9* | 0.2 | 84.5*
CCc1ccc(-c2cc(C(=O)Nn3cnnc3)c3ccccc3n2)cc1 | 97.0* | 93.4* | 0 | 98.0* | PPC-1 tox=97.0*
CCCn1nc(NC(=O)c2ccco2)c2cc3cc(C)ccc3nc21 | 24.9 | 3.5 | . | .
Cc1ccc(C(=O)Nc2ccc3c(c2)CCC3)o1 | 47.0 | 33.0 | 0.4 | 55.4*
CCn1cc(-c2cc(C(=O)O)c3ccccc3n2)cn1 | 51.3* | 62.4* | 0.2 | 82.6* | PPC-1 tox=54.8*
CCN(CC)S(=O)(=O)c1ccc(N/N=C/c2ccc(O)cc2O)nc1 | 52.5* | 17.9 | 1 | -0.5
Brc1ccc(N=Nc2ccc3ccccc3n2)cc1 | 93.8* | 91.7* | . | . | PPC-1 tox=93.4*
COc1ccc(NC(=O)CN(C)C(=O)CCc2c[nH]c3ccccc23)cc1 | . | -5.6 | . | .
CSc1nc2ccc(NC(=O)c3ccccn3)cc2s1 | . | 82.2* | . | .
Fc1ccc(-c2cnn3c(-c4ccncc4)ccnc23)cc1 | 29.6 | 54.3* | 0.2 | 75.5* | PPC-1 tox=20.5
O=C(N/N=C/C=C/c1ccccc1)c1cc2c(ccc3ccccc32)o1 | 41.2 | 57.2* | 0.6 | 42.8
CCn1c(-c2cc(-c3ccc(OC(C)C)cc3)nc3ccccc23)n[nH]c1=S | 40.6 | 56.1* | 0.3 | 72.3* | PPC-1 tox=34.3
COc1ccccc1/C=N/NC(=O)c1cccc2ccccc12 | . | -14.4 | . | .
O=C(Nc1ccccc1O)c1ccc(NC(=O)C2CC2)cc1 | . | 14.2 | . | .
Cn1c(-c2ccccc2)cnc1SCC(=O)NCc1ccco1 | 3.2 | 8.3 | 1 | -3.9 | PPC-1 tox=-6.1
N/C(=N\OC(=O)c1ccc(Cl)cc1Cl)c1ccc(Cl)cc1 | 17.8 | 87.5* | 0.5 | 53.6*
CC1(Cc2ccc(Cl)cc2)C(=O)Nc2ccc(S(=O)(=O)NC3CCCCC3)cc21 (centres undefined) | . | 7.4 | . | .
CCN1CCN(Cc2ccc(NC(=O)c3cc(NC(=O)C(=O)c4c[nH]c5ccccc45)cc(OC)c3)cc2C(F)(F)F)CC1 | 16.9 | 92.5* | . | . | PPC-1 tox=19.5
O=C(NCc1ccccn1)c1cc(-c2ccc(-c3ccccc3)cc2)nc2ccccc12 | 61.5* | 82.2* | 0.1 | 88.0* | PPC-1 tox=60.9*
CC(=O)N1CCN(c2ccc(NC(=O)c3ccc4c(c3)OCCO4)cc2)CC1 | -10.6 | -6.1 | 0.9 | 5.9
c1ccc2sc(Nc3nc4cc5c(cc4s3)OCO5)nc2c1 | 20.5 | 10.9 | 0.5 | 45.7
CCOC(=O)c1ccc2nc(NC(=O)c3cccs3)sc2c1 | 35.3 | 30.1 | 0.6 | 43.1
COc1ccc(C(=O)N2CCC(n3nccc3NC(=O)C3CC3)CC2)cc1F | . | 3.7 | . | .
SMILES | PPC-1+TRAIL kill | TRAIL sens C8 | FLuc stim CS | FLuc inhib CS | others
COc1ccc(-c2cc(C(=O)Nc3ccc(C)c(C)c3)no2)cc1 | . | -1.3 | . | .
Cc1ccc(C(=O)Nc2nccs2)cc1 | 6.7 | 23.6 | 0.2 | 83.1* | PPC-1 tox=3.9
O=C(Nc1ccc(N2CCCC2)c(Cl)c1)c1ccco1 | 24.1 | 54.8* | 0.2 | 77.3*
N/C(=N\OC(=O)CCC1CCCC1)c1ccccc1 | -1.5 | -6.1 | 0.1 | 87.6*
CN(C)C(=S)Oc1ccccc1C1(C)OCCO1 | . | -9.9 | . | .
CCn1c(/C=C/c2ccccc2)nc2ccccc21 | 66.0* | 72.3* | 0.1 | 87.2* | PPC-1 tox=67.6*
COc1ccc(C=C2C=C(C(C)(C)C)C(=O)C(C(C)(C)C)=C2)cc1OC | . | 86.8* | . | .
Cc1[nH]c2ccccc2c1C(=O)C(=O)NCCc1ccc(S(N)(=O)=O)cc1 | 11.2 | -1.4 | 1.1 | -9.9
C[C@H]1CN([C@@H](C)CO)C(=O)CCCn2cc(nn2)CO[C@@H]1CN(C)C(=O)Nc1ccc2c(c1)OCCO2 | . | -0.7 | . | .
O=C(Nc1ccccc1C(=O)O)c1ccc(NC(=O)C2CC2)cc1 | . | 65.3* | . | .
O=C(N/N=C/C1CCCCC1)c1cc(Cl)ccc1O | 10.6 | -16.8 | 0.5 | 50.3*
